How the values were obtained:
Assay type in all cases: functional
[1] = Growth inhibition of human […] cells at 10 uM after 48 hrs by SRB method; conditions: read-out: GI
Method in brief: (§1)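 NCI 56-line primary screen at a single 10^-5 M concentration. Cells grown in RPMI 1640 with 5% FBS and 2 mM L-glutamine, plated at 5000–40,000 cells/well, then preincubated for 24 h. Exposure was 48 h at 37 °C and 5% CO2. Adherent cells were fixed with cold TCA at 10% final, suspension cells at 16%. Staining used 0.4% SRB, read at 515 nm. Results are % growth inhibition relative to control.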

[2] = Growth inhibition of human HL-60(TB) cells at 10 uM after 48 hrs by SRB method; conditions: HL-60, 48 h, read-out: GI
Method in brief: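 NCI single-dose primary screen at 10^-5 M, 48 h exposure. Cells grown in RPMI 1640 with 5% FBS and 2 mM L-glutamine. Suspension cells fixed in situ with TCA (final 16%), stained with SRB, absorbance read at 515 nm. Percent growth inhibition calculated against time-zero and untreated control plates.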

[3] = system: SR; test: Growth inhibition of human SR cells at 10 uM after 48 hrs by SRB method; conditions: read-out: GI; method in brief: as §1
[4] = Growth inhibition of human UACC257 cells at 10 uM after 48 hrs by SRB method; conditions: UACC-257, 48 h, read-out: GI
Method in brief: (§2)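 NCI 56-line screen, single-dose primary assay at 10^-5 M. Cells grown in RPMI 1640 with 5% FBS and 2 mM L-glutamine, plated at 5000–40,000 cells/well and held 24 h at 37 °C, 5% CO2 before drug addition. Compound was given from DMSO stock, exposure 48 h, then TCA fixation and SRB staining with absorbance at 515 nm. % growth is taken relative to time-zero and untreated controls.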

[5] = system: NCI-H522; test: Growth inhibition of human NCI-H522 cells at 10 uM after 48 hrs by SRB method; conditions: NCI-H522, 48 h, read-out: GI; method in brief: as §1
[6] = system: A498; test: Growth inhibition of human A498 cells at 10 uM after 48 hrs by SRB method; conditions: A498, 48 h, read-out: GI; method in brief: as §1
[7] = Growth inhibition of human COLO205 cells at 10 uM after 48 hrs by SRB method; conditions: COLO 205, 48 h, read-out: GI; method in brief: as §1
[8] = system: MDA-MB-468; test: Growth inhibition of human MDA-MB-468 cells at 10 uM after 48 hrs by SRB method; conditions: MDA-MB-468, 48 h, read-out: GI; method in brief: as §1
[9] = Growth inhibition of human MOLT4 cells at 10 uM after 48 hrs by SRB method; conditions: MOLT-4, 48 h, read-out: GI; method in brief: as §1
[10] = Growth inhibition of human UACC62 cells at 10 uM after 48 hrs by SRB method; conditions: UACC-62, 48 h, read-out: GI; method in brief: as §2
[11] = system: SK-MEL-2; test: Growth inhibition of human SK-MEL-2 cells at 10 uM after 48 hrs by SRB method; conditions: SK-MEL-2, 48 h, read-out: GI; method in brief: as §1
[12] = system: ACHN; test: Growth inhibition of human ACHN cells at 10 uM after 48 hrs by SRB method; conditions: read-out: GI; method in brief: as §1
[13] = system: MCF7; test: Growth inhibition of human MCF7 cells at 10 uM after 48 hrs by SRB method; conditions: MCF7, 48 h, read-out: GI; method in brief: as §1
[14] = system: M14; test: Growth inhibition of human M14 cells at 10 uM after 48 hrs by SRB method; conditions: M14, 48 h, read-out: GI; method in brief: as §1
[15] = system: SK-MEL-5; test: Growth inhibition of human SK-MEL-5 cells at 10 uM after 48 hrs by SRB method; conditions: SK-MEL-5, 48 h, read-out: GI; method in brief: as §1
[16] = system: MDA-MB-231; test: Growth inhibition of human MDA-MB-231 cells at 10 uM after 48 hrs by SRB method; conditions: MDA-MB-231, 48 h, read-out: GI; method in brief: as §1
[17] = system: HT-29; test: Growth inhibition of human HT-29 cells at 10 uM after 48 hrs by SRB method; conditions: HT-29, 48 h, read-out: GI; method in brief: as §1
[18] = Growth inhibition of human BT549 cells at 10 uM after 48 hrs by SRB method; conditions: BT-549, 48 h, read-out: GI; method in brief: as §1
[19] = system: T47D; test: Growth inhibition of human T47D cells at 10 uM after 48 hrs by SRB method; conditions: read-out: GI; method in brief: as §2
[20] = Growth inhibition of human OVCAR8 cells at 10 uM after 48 hrs by SRB method; conditions: OVCAR-8, 48 h, read-out: GI; method in brief: as §1
[21] = Growth inhibition of human HCT116 cells at 10 uM after 48 hrs by SRB method; conditions: HCT-116, 48 h, read-out: GI; method in brief: as §1
[22] = system: A549; test: Growth inhibition of human A549 cells at 10 uM after 48 hrs by SRB method; conditions: A549, 48 h, read-out: GI; method in brief: as §1
[23] = Growth inhibition of human HOP92 cells at 10 uM after 48 hrs by SRB method; conditions: HOP-92, 48 h, read-out: GI; method in brief: as §1
[24] = Growth inhibition of human UO31 cells at 10 uM after 48 hrs by SRB method; conditions: UO-31, 48 h, read-out: GI; method in brief: as §2
[25] = system: NCI-H460; test: Growth inhibition of human NCI-H460 cells at 10 uM after 48 hrs by SRB method; conditions: NCI-H460, 48 h, read-out: GI; method in brief: as §1
[26] = Growth inhibition of human HCT15 cells at 10 uM after 48 hrs by SRB method; conditions: HCT-15, 48 h, read-out: GI; method in brief: as §1
[27] = system: SN12C; test: Growth inhibition of human SN12C cells at 10 uM after 48 hrs by SRB method; conditions: read-out: GI; method in brief: as §1
[28] = system: NCI-H226; test: Growth inhibition of human NCI-H226 cells at 10 uM after 48 hrs by SRB method; conditions: NCI-H226, 48 h, read-out: GI; method in brief: as §1
[29] = Growth inhibition of human TK10 cells at 10 uM after 48 hrs by SRB method; conditions: TK-10, 48 h, read-out: GI; method in brief: as §2
[30] = system: NCI/ADR-RES; test: Growth inhibition of human NCI/ADR-RES cells at 10 uM after 48 hrs by SRB method; conditions: read-out: GI; method in brief: as §1
[31] = Growth inhibition of human PC3 cells at 10 uM after 48 hrs by SRB method; conditions: PC-3, 48 h, read-out: GI; method in brief: as §1
[32] = system: K562; test: Growth inhibition of human K562 cells at 10 uM after 48 hrs by SRB method; conditions: K562, 48 h, read-out: GI; method in brief: as §1
[33] = system: CCRF-CEM; test: Growth inhibition of human CCRF-CEM cells at 10 uM after 48 hrs by SRB method; conditions: read-out: GI; method in brief: as §1
[34] = Growth inhibition of human Caki1 cells at 10 uM after 48 hrs by SRB method; conditions: CAKI-1, 48 h, read-out: GI; method in brief: as §1
[35] = Growth inhibition of human SF268 cells at 10 uM after 48 hrs by SRB method; conditions: SF-268, 48 h, read-out: GI; method in brief: as §1
[36] = system: KM12; test: Growth inhibition of human KM12 cells at 10 uM after 48 hrs by SRB method; conditions: KM12, 48 h, read-out: GI; method in brief: as §1
[37] = system: 786-0; test: Growth inhibition of human 786-0 cells at 10 uM after 48 hrs by SRB method; conditions: 786-0, 48 h, read-out: GI; method in brief: as §1
[38] = Growth inhibition of human SF295 cells at 10 uM after 48 hrs by SRB method; conditions: SF-295, 48 h, read-out: GI; method in brief: as §1
[39] = Growth inhibition of human OVCAR4 cells at 10 uM after 48 hrs by SRB method; conditions: OVCAR-4, 48 h, read-out: GI; method in brief: as §1
[40] = Growth inhibition of human OVCAR3 cells at 10 uM after 48 hrs by SRB method; conditions: OVCAR-3, 48 h, read-out: GI; method in brief: as §1
[41] = system: MDA-MB-435; test: Growth inhibition of human MDA-MB-435 cells at 10 uM after 48 hrs by SRB method; conditions: MDA-MB-435, 48 h, read-out: GI; method in brief: as §1

Row | SMILES | inhibition of growth at 10 µM [1] [%] | inhibition of growth at 10 µM [2] [%] | inhibition of growth at 10 µM [3] [%] | inhibition of growth at 10 µM [5] [%] | inhibition of growth at 10 µM [6] [%] | inhibition of growth at 10 µM [7] [%] | inhibition of growth at 10 µM [8] [%] | inhibition of growth at 10 µM [9] [%] | inhibition of growth at 10 µM [10] [%] | inhibition of growth at 10 µM [15] [%] | inhibition of growth at 10 µM [17] [%] | inhibition of growth at 10 µM [19] [%] | inhibition of growth at 10 µM [20] [%] | inhibition of growth at 10 µM [22] [%] | inhibition of growth at 10 µM [23] [%] | inhibition of growth at 10 µM [24] [%] | inhibition of growth at 10 µM [29] [%] | inhibition of growth at 10 µM [31] [%] | inhibition of growth at 10 µM [32] [%] | inhibition of growth at 10 µM [33] [%] | also measured
1 | O=C(CN1CCN(c2nnc(-c3ccccc3)c3ccccc23)CC1)Nc1nc(-c2ccccc2)cs1 | 56 | 50 | 57 | 58 | 54 | 54 | 59 | 70 | 44 | 77 | 34 | 85 | 44 | 48 | 47 | 90 | 30 | 62 | 50 | 53 | inhibition of growth at 10 µM [4]: 48%; inhibition of growth at 10 µM [11]: 40%; inhibition of growth at 10 µM [12]: 31%; inhibition of growth at 10 µM [13]: 53%; inhibition of growth at 10 µM [14]: 44%; inhibition of growth at 10 µM [16]: 38%; inhibition of growth at 10 µM [18]: 40%; inhibition of growth at 10 µM [21]: 38%; inhibition of growth at 10 µM [25]: 45%; inhibition of growth at 10 µM [26]: 51%; inhibition of growth at 10 µM [27]: 32%; inhibition of growth at 10 µM [28]: 38%; inhibition of growth at 10 µM [30]: 45%
2 | CCOC(=O)c1sc(NC(=O)CN2CCN(c3nnc(-c4ccccc4)c4ccccc34)CC2)nc1C | 53 | 43 | 64 | 64 | 37 | 34 | 49 | 59 | 34 | 33 | 50 | 68 | 33 | 33 | 38 | 46 | 36 | 57 | 34 | 34 | inhibition of growth at 10 µM [34]: 35%; inhibition of growth at 10 µM [35]: 32%; inhibition of growth at 10 µM [36]: 30%; inhibition of growth at 10 µM [37]: 31%; inhibition of growth at 10 µM [14]: 32%; inhibition of growth at 10 µM [16]: 49%; inhibition of growth at 10 µM [18]: 33%; inhibition of growth at 10 µM [26]: 44%
3 | O=C(CN1CCN(c2nnc(-c3ccccc3)c3ccccc23)CC1)Nc1nc(-c2ccc(Cl)cc2)cs1 | 58 | 45 | 53 | 47 | 52 | 32 | 66 | 64 | 36 | 56 | 32 | 65 | 37 | 45 | 31 | 50 | 41 | 56 | 60 | 38 | inhibition of growth at 10 µM [4]: 45%; inhibition of growth at 10 µM [38]: 38%; inhibition of growth at 10 µM [34]: 41%; inhibition of growth at 10 µM [39]: 30%; inhibition of growth at 10 µM [40]: 31%; inhibition of growth at 10 µM [35]: 32%; inhibition of growth at 10 µM [37]: 30%; inhibition of growth at 10 µM [11]: 31%; inhibition of growth at 10 µM [13]: 44%; inhibition of growth at 10 µM [21]: 38%; inhibition of growth at 10 µM [27]: 30%; inhibition of growth at 10 µM [28]: 31%; inhibition of growth at 10 µM [41]: 31%; inhibition of growth at 10 µM [30]: 39%

Source: ChEMBL document CHEMBL3751694, “1-Piperazinylphthalazines as potential VEGFR-2 inhibitors and anticancer agents: Synthesis and in vitro biological evaluation” (Eur J Med Chem, 2016)
